According to ChEMBL document CHEMBL1151859, “Structure-activity relationship studies of a novel series of anthrax lethal factor inhibitors” (Bioorg Med Chem, 2009):
pEC50, pIC50, pKi: −log10 of the molar value. Calls of active or inactive are those of the source. The calls are words filed in the database; no cut-off is given here.

Assays:
HeLa [1] = experiment: Protection against anthrax protective antigen-38/LF-induced cell death in human HeLa cells assessed as MEK1 cleavage at 30 uM treated 90 mins after PA38/LA challenge immunoblotting assay; format: functional, cell-based
Lethal factor = target: T1, Lethal factor (Bacillus anthracis, UniProt P15917); experiment: Inhibition of Bacillus anthracis lethal factor assessed as cleavage of MAPKK by fluorescence peptide cleavage assay
T1 sequence (P15917 whole entry): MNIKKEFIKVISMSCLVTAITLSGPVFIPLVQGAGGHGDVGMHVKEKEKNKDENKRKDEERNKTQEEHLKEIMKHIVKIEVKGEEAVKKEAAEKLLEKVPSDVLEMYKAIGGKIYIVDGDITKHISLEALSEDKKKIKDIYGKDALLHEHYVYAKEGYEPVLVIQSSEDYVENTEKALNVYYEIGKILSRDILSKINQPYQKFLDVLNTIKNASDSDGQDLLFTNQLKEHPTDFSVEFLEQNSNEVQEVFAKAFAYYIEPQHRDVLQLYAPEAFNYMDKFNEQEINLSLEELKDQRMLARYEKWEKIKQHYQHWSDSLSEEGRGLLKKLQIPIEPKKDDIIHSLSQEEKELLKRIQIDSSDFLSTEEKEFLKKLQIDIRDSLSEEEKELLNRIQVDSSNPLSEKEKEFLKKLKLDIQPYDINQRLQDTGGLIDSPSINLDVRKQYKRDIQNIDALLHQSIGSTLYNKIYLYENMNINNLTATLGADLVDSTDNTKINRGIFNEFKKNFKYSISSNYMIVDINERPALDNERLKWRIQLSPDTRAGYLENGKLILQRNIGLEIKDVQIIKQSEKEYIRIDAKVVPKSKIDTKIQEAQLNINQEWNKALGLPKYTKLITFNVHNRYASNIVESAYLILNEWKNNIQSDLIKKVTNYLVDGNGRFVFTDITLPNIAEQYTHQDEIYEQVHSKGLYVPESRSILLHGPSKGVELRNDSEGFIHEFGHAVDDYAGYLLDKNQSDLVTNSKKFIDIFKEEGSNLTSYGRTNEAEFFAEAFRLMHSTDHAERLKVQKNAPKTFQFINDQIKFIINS

[2] = target: 72 kDa type IV collagenase (Homo sapiens) (UniProt P08253); experiment: Inhibition of human MMP2 up to 100 uM by fluorescence peptide cleavage assay
72 kDa type IV collagenase (Homo sapiens), sequence (P08253 110-660 limits assumed): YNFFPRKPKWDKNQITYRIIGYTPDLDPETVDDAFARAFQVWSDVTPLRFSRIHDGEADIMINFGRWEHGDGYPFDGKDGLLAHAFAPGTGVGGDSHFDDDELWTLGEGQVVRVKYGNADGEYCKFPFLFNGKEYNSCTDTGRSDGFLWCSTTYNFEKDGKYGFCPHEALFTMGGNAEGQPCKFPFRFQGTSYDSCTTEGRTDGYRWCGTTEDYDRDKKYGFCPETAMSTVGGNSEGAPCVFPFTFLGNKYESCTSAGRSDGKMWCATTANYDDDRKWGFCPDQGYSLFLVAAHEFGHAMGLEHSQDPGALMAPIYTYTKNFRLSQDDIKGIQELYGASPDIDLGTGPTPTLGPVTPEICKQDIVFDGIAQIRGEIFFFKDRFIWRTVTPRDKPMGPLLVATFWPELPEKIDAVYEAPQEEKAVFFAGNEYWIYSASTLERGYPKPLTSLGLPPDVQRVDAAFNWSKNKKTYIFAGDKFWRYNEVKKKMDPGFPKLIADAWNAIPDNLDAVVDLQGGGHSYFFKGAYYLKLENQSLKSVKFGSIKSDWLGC
Summary of the method: (§1)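 Pro-MMP-2 or pro-MMP-9 activated with 1 mM APMA (20 min or 2 h, respectively), then used at 10 μg/mL with 5-FAM/QXL520 peptide substrate in kit assay buffer.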

[3] = target: Matrix metalloproteinase-9 (Homo sapiens) (UniProt P14780); experiment: Inhibition of human MMP9 up to 100 uM by fluorescence peptide cleavage assay; summary of the method: as §1
Matrix metalloproteinase-9 (Homo sapiens), sequence (P14780 whole entry): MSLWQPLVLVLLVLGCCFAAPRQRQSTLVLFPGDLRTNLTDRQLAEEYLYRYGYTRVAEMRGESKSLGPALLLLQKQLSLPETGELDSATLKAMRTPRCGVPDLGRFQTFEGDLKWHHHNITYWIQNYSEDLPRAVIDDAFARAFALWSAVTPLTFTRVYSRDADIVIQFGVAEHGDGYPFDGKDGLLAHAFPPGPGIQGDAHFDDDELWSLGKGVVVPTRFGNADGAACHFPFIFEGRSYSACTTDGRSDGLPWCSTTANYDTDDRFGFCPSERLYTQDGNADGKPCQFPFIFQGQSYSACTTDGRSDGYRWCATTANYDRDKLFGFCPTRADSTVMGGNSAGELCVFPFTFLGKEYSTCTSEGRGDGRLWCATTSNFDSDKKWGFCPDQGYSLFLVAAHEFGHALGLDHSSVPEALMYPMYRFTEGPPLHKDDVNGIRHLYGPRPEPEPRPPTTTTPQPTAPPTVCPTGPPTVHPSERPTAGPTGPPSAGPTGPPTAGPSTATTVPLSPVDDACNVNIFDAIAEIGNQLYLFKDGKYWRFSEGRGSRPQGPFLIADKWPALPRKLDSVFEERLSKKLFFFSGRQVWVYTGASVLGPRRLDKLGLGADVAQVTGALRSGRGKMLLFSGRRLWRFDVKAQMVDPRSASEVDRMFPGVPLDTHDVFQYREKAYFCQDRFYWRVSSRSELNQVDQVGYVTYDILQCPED

RAW264.7 = experiment: Protection against anthrax protective antigen-38/LF-induced cell death in mouse RAW264.7 cells pretreated for 2 hrs followed by PA38/LA challenge assessed as cell viability measured after 4 hrs by ATPlite assay; format: functional, cell-based
Bacillus anthracis [4] = experiment: Antibacterial activity against Bacillus anthracis Sterene infected in A/J mouse assessed as mouse survival at 25 mg/kg, ip daily after 24 hrs of infection for 8 days relative to control; format: functional, organism-based; parameters: dose 25 mg/kg
[5] = Chemical stability of the compound; format: physicochemical
[6] = Solubility at 500 uM; format: physicochemical
HeLa [7] = experiment: Protection against anthrax protective antigen-38/LF-induced cell death in human HeLa cells assessed as MEK1 cleavage at 100 uM treated 90 mins after PA38/LA challenge immunoblotting assay; format: functional, cell-based
Bacillus anthracis [8] = experiment: Antibacterial activity against Bacillus anthracis Sterene infected in A/J mouse assessed as mouse survival at 25 mg/kg, ip daily after 24 hrs of infection for 8 days; format: functional, organism-based; parameters: dose 25 mg/kg
HeLa [9] = experiment: Protection against anthrax protective antigen-38/LF-induced cell death in human HeLa cells assessed as MEK1 cleavage at 300 uM treated 90 mins after PA38/LA challenge immunoblotting assay; format: functional, cell-based

**Q.** Which Activity (HeLa [1]) does the source give for `CCOC(=O)CCc1c(CC(=O)OCC)c[nH]c1/C=N/O` here?
**A.** inactive

**Q.** What does the source list for `O=S(=O)(Nc1cccs1)c1ccc(-c2ccc(Cl)cc2)cc1`?
**A.** pIC50 (Lethal factor): < 4.30; Activity [2]: inactive; Activity [3]: inactive

**Q.** For `CC(C)(C)C(=O)CSC1=NNC(c2ccccc2)S1` (configuration not stated), which Activity (HeLa [1]) is on record?
**A.** inactive

**Q.** With `Cc1ccc(S(=O)(=O)Nc2sccc2-c2nc3ccccc3s2)cc1Cl` as the compound, how does the pIC50 (Lethal factor) read?
**A.** 5.18

**Q.** What about the pEC50 (RAW264.7) of the same compound?
**A.** 6.00

**Q.** What about the Activity (Bacillus anthracis [4]) of the same compound?
**A.** Active

**Q.** What about the Stability [5] of the same compound?
**A.** 99%

**Q.** With `Cc1ccc(NS(=O)(=O)c2cccs2)cc1Cl` as the compound, how does the pIC50 (Lethal factor) read?
**A.** < 4.00

**Q.** What about the Activity [2] of the same compound?
**A.** inactive

**Q.** What about the Activity [3] of the same compound?
**A.** inactive

**Q.** With `COc1ccc(-c2ccc(S(=O)(=O)Nc3sccc3-c3nc4ccccc4s3)cc2)cc1` as the compound, how does the pIC50 (Lethal factor) read?
**A.** 5.42

**Q.** And the pEC50 (RAW264.7)?
**A.** 6.30

**Q.** What about the solubility [6] of the same compound?
**A.** Insoluble

**Q.** What about the Activity (HeLa [7]) of the same compound?
**A.** Active

**Q.** What about the Activity (Bacillus anthracis [8]) of the same compound?
**A.** Active

**Q.** And the Stability [5]?
**A.** 84%

**Q.** For `CC(C)(C)c1ccc(-c2noc(C(=O)NNC(=S)Nc3ccc(C(F)(F)F)cc3)n2)cc1`, which Activity (HeLa [1]) is on record?
**A.** Active

**Q.** With `COc1ccc(-c2ccc(S(=O)(=O)Nc3cccs3)cc2)cc1` as the compound, how does the pIC50 (Lethal factor) read?
**A.** < 4.30

**Q.** What about the Activity [2] of the same compound?
**A.** inactive

**Q.** And the Activity [3]?
**A.** inactive

**Q.** With `Cc1csc(NS(=O)(=O)c2ccc([N+](=O)[O-])cc2)c1-c1nc2ccccc2s1` as the compound, how does the pIC50 (Lethal factor) read?
**A.** 4.96

**Q.** What about the solubility [6] of the same compound?
**A.** Insoluble

**Q.** And the Stability [5]?
**A.** 99%

**Q.** What does the source list for `O=S(=O)(Nc1ccccc1)c1cccs1`?
**A.** pIC50 (Lethal factor): < 4.00; Activity [2]: inactive; Activity [3]: inactive

**Q.** Which results are given for `O=S(=O)(Nc1sccc1-c1nc2ccccc2s1)c1ccc2ncsc2c1`?
**A.** pIC50 (Lethal factor): 5.00; pEC50 (RAW264.7): 5.80; Stability [5]: 99.9%

**Q.** Which results are given for `Cc1ccc(S(=O)(=O)Nc2cccs2)cc1Cl`?
**A.** pIC50 (Lethal factor): < 4.30; Activity [2]: inactive; Activity [3]: inactive

**Q.** With `O=S(=O)(Nc1sccc1-c1nc2ccccc2s1)c1ccc(-c2ccc(Cl)cc2)cc1` as the compound, how does the pIC50 (Lethal factor) read?
**A.** 5.52

**Q.** What about the pKi (Lethal factor) of the same compound?
**A.** 5.77

**Q.** And the pEC50 (RAW264.7)?
**A.** 6.60

**Q.** What about the solubility [6] of the same compound?
**A.** Insoluble

**Q.** Which Activity (HeLa [1]) does the source give for `Cc1cc(S(=O)(=O)N[C@H](C(=O)NO)C2CCOCC2)ccc1F` here?
**A.** Active

**Q.** Which results are given for `O=S(=O)(Nc1cccc(C(F)(F)F)c1)c1cccs1`?
**A.** pIC50 (Lethal factor): < 4.00; Activity [2]: inactive; Activity [3]: inactive

**Q.** With `Cc1csc(N(S(=O)(=O)c2ccc(F)cc2)S(=O)(=O)c2ccc(F)cc2)c1-c1nc2ccccc2s1` as the compound, how does the pIC50 (Lethal factor) read?
**A.** < 4.00

**Q.** Which Activity (HeLa [9]) does the source give for `Nc1ccc(Nc2ccc(N)cc2S(=O)(=O)O)cc1` here?
**A.** Active

**Q.** With `Cc1cc(C)n(-c2ccc(S(=O)(=O)Nc3sccc3-c3nc4ccccc4s3)cc2)n1` as the compound, how does the pIC50 (Lethal factor) read?
**A.** 4.96

**Q.** With `O=S(=O)(Nc1sccc1-c1nc2ccccc2s1)c1ccc(S(=O)(=O)N2CCOCC2)cc1` as the compound, how does the pIC50 (Lethal factor) read?
**A.** 4.77

**Q.** With `Cc1c(S(=O)(=O)Nc2sccc2-c2nc3ccccc3s2)sc2ccccc12` as the compound, how does the pIC50 (Lethal factor) read?
**A.** 5.00

**Q.** With `O=S(=O)(NCCc1nc2ccccc2s1)c1ccc(-c2ccc(Cl)cc2)cc1` as the compound, how does the pIC50 (Lethal factor) read?
**A.** < 4.30

**Q.** With `O=S(=O)(Nc1sccc1-c1nc2ccccc2s1)c1ccc2c(c1)CCO2` as the compound, how does the pIC50 (Lethal factor) read?
**A.** 4.66

**Q.** With `Cc1csc(NS(=O)(=O)c2ccccc2C(F)(F)F)c1-c1nc2ccccc2s1` as the compound, how does the pIC50 (Lethal factor) read?
**A.** < 4.00

**Q.** With `Cc1c(Cl)cccc1S(=O)(=O)Nc1sccc1-c1nc2ccccc2s1` as the compound, how does the pIC50 (Lethal factor) read?
**A.** < 4.30

**Q.** With `COc1ccc(-c2ccc(S(=O)(=O)Nc3sccc3-c3nc4ccccc4s3)cc2Cl)cc1` as the compound, how does the pIC50 (Lethal factor) read?
**A.** 5.52

**Q.** With `O=S(=O)(Nc1sccc1-c1nc2ccccc2s1)c1ccc(Cl)c(Cl)c1` as the compound, how does the pIC50 (Lethal factor) read?
**A.** 5.05

**Q.** With `O=S(=O)(Nc1sccc1-c1nc2ccccc2s1)c1ccc(-c2cnco2)cc1` as the compound, how does the pIC50 (Lethal factor) read?
**A.** 4.89

**Q.** With `Cc1ccc(NS(=O)(=O)c2cccs2)cc1C(F)(F)F` as the compound, how does the pIC50 (Lethal factor) read?
**A.** < 4.00

**Q.** What about the Activity [2] of the same compound?
**A.** inactive

**Q.** What about the Activity [3] of the same compound?
**A.** inactive
